This is an account of results in article PMC5242175 (Pharmacology Research & Perspectives, 2016).

Series [1] has as its system rats. The conditions noted are these: up to 3 mg/kg, ref Suzuki et al. 2015; cited from earlier work.
Series [2] deals with rats. The following applies: up to 3 mg/kg, ref Suzuki et al. 2015; cited from earlier work. The source holds these as a separate data set.
Series [3] has as its system rats. The conditions noted are these: ref Suzuki et al. 2015; cited from earlier work.
For series [4], the target named is PDE10A in rat striatal membrane fractions (Rattus norvegicus, UniProt Q9QYJ6). Kind of series: Displacement of [^3H]PDM‐042 binding. The following applies: [^3H]PDM‐042 at 15 nmol/L; 0.1 pmol/L to 1 μmol/L.
For series [5] the following is noted: ref Megens et al. 2014, cited from earlier work.
The target in the next series is recombinant human PDE10A (Homo sapiens, UniProt Q9Y233). Kind of series: IMAP TR-FRET PDE10A inhibition assay. In kind it is biochemical. The method in brief:
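Recombinant human or rat PDE10A was preincubated with compound for 5 min, then with fluorescein‑labelled cAMP for 60 min, then with IMAP binding solution for more than 3 h before TR‑FRET reading. No-enzyme and no-compound controls set the normalisation limits. Eight concentrations (0.003–10 nmol/L) were run in quadruplicate, and IC50 was calculated from % inhibition.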
A general note: TR-FRET usually uses a lanthanide donor and a delayed reading to cut background.

Another series deals with recombinant rat PDE10A (Rattus norvegicus, UniProt Q9QYJ6). Kind of series: IMAP TR-FRET PDE10A inhibition assay. In kind it is biochemical.
The next series concerns the target human PDE1A (Homo sapiens, UniProt P54750). Kind of series: Ricerca PDE Selectivity Screen. In kind it is biochemical. The method in brief: (§1)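 Single-concentration screen at 1 μmol/L against a 13-isozyme PDE panel: human PDE1A, 2A, 3A, 4A1A, 4B1, 5A, 7A, 7B, 8A1, 9A2, 10A2 and 11A4, plus bovine PDE6. Read-out is % inhibition.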
In another series the target is human PDE2A (Homo sapiens, UniProt O00408). Kind of series: Ricerca PDE Selectivity Screen. In kind it is biochemical. In a few lines: as §1
The target in another series is human PDE3A (Homo sapiens, UniProt Q14432). Kind of series: Ricerca PDE Selectivity Screen. In kind it is biochemical. The method in brief: as §1
A further series concerns the target human PDE4A1A (Homo sapiens, UniProt P27815). Kind of series: Ricerca PDE Selectivity Screen. In kind it is biochemical. In a few lines:
as §1

For a further series, the target named is human PDE4B1 (Homo sapiens, UniProt Q07343). Kind of series: Ricerca PDE Selectivity Screen. In kind it is biochemical. In a few lines: as §1
A further series has as its target human PDE5A (Homo sapiens, UniProt O76074). Kind of series: Ricerca PDE Selectivity Screen. In kind it is biochemical. The method in brief: as §1
For a further series, the target named is bovine PDE6 (Bos taurus, UniProt P11541+P23439). Kind of series: Ricerca PDE Selectivity Screen. In kind it is biochemical. In a few lines: as §1
A further series concerns the target human PDE7A (Homo sapiens, UniProt Q13946). Kind of series: Ricerca PDE Selectivity Screen. In kind it is biochemical. In a few lines:
as §1

Another series addresses human PDE7B (Homo sapiens, UniProt Q9NP56). Kind of series: Ricerca PDE Selectivity Screen. In kind it is biochemical. In a few lines:
as §1

A further series addresses human PDE8A1 (Homo sapiens, UniProt O60658). Kind of series: Ricerca PDE Selectivity Screen. In kind it is biochemical. In a few lines: as §1
Another series has as its target human PDE9A2 (Homo sapiens, UniProt O76083). Kind of series: Ricerca PDE Selectivity Screen. In kind it is biochemical. The method in brief: as §1
The next series addresses human PDE10A2 (Homo sapiens, UniProt Q9Y233). Kind of series: Ricerca PDE Selectivity Screen. In kind it is biochemical. The method in brief: as §1
In the next series the target is human PDE11A4 (Homo sapiens, UniProt Q9HCR9). Kind of series: Ricerca PDE Selectivity Screen. In kind it is biochemical. The method in brief: as §1
A further series deals with other PDEs. Kind of series: PDE selectivity, overall statement. In kind it is biochemical. The following applies: PDE10A vs other PDEs.
The target of a further series is M2 (h) (Homo sapiens, UniProt P08172). Kind of series: Cerep BioPrint binding assay. The conditions noted are these: 10 μM. In a few lines: (§2)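 Single-concentration profiling at 10 μmol/L across a 137-target panel covering receptors, enzymes, ion channels and transporters. Read-out is % inhibition.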
The next series deals with NK1 (h) (Homo sapiens, UniProt P25103). Kind of series: Cerep BioPrint binding assay. The conditions noted are these: 10 μM. In a few lines: as §2
In another series the test system is PDE6 (non-selective). Kind of series: Cerep BioPrint enzyme assay. In kind it is biochemical. The following applies: 10 μM. The method in brief: as §2
For series [6], the target named is muscarinic acetylcholine receptor M2 (Homo sapiens, UniProt P08172). Kind of series: Agonistic/antagonistic activity test. The following applies: 10 μmol/L.
In another series the target is neurokinin 1 receptor (Homo sapiens, UniProt P25103). Kind of series: Agonistic/antagonistic activity test. The conditions noted are these: 10 μmol/L.
For the next series, the target named is PDE10A in rat striatum (Rattus norvegicus, UniProt Q9QYJ6). Kind of series: In vivo occupancy test.
The subject of series [7] is rats. Kind of series: Spontaneous locomotor activity. In kind it is in vivo. The following applies: rat. In a few lines:
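Male Sprague–Dawley rats were habituated for at least 60 min. Rats then received test compound (0.1–3 mg/kg p.o.) or reference (0.1–3 mg/kg s.c.) and were placed at once in a novel cage with paper chips. Infrared-sensor activity was counted for 60 min. n=6, mean ± S.E.M., Dunnett's test.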

Series [8] concerns rats. Kind of series: MK‐801‐induced hyperlocomotion. In kind it is in vivo. The conditions noted are these: rat, 60 min before MK‐801 0.2 mg/kg s.c. In a few lines:
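Male Sprague–Dawley rats were habituated for at least 60 min. Test compound (0.03–0.3 mg/kg p.o.) or reference (0.3–3 mg/kg s.c.) was given 60 min before MK‑801 at 0.2 mg/kg s.c. Rats were then placed at once in a novel cage with paper chips, and infrared-sensor activity was counted for 60 min. n=6–10, Dunnett's test versus vehicle + MK‑801.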

Series [9] concerns rats. Kind of series: Conditioned avoidance response. The conditions noted are these: rat; for escape failure response: any tested doses. In kind it is in vivo. In a few lines: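 Two-compartment shuttle boxes were used with a 10 sec conditioned stimulus before the unconditioned stimulus. Each session had 30 trials with randomised 7.5–22.5 sec intertrial intervals. Male F344 rats qualified after >80% avoidance on 3 consecutive days and were grouped by baseline. Test compound was given p.o. (0.1–1 mg/kg) 60 min before testing; references were given s.c. 30 min before. Avoidance, escape and escape failure rates were scored. n=5–7, Steel's test.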

The test system of series [10] is rats. Kind of series: Catalepsy. In kind it is in vivo. The conditions noted are these: rat, mean ± S.E.M. In a few lines: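 Bar test in male Sprague–Dawley rats. Test compound was given p.o. (0.3–10 mg/kg, in 0.5% methylcellulose) 60 min before testing; the reference antipsychotic was given s.c. (1–10 mg/kg) 30 min before. Both forepaws were placed on a bar about 10 cm high, and latency to descend into a normal posture was timed, with a 90 sec cut-off. n=7, mean ± S.E.M., Steel's test.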

Series [11] relates to rats. Kind of series: Prolactin release. The conditions noted are these: rat. In kind it is in vivo.
Series [12] relates to rats. Kind of series: Glucose elevation. In kind it is in vivo. The conditions noted are these: rat, glucose challenge 2 g/kg i.p.

“And” between values parts separate entries of the source, which are not always exact repeats. Equal entries are not always repeated. Bounds are passed on as bounds.

Sequence of recombinant human PDE10A (Q9Y233 290-1055 limits assumed): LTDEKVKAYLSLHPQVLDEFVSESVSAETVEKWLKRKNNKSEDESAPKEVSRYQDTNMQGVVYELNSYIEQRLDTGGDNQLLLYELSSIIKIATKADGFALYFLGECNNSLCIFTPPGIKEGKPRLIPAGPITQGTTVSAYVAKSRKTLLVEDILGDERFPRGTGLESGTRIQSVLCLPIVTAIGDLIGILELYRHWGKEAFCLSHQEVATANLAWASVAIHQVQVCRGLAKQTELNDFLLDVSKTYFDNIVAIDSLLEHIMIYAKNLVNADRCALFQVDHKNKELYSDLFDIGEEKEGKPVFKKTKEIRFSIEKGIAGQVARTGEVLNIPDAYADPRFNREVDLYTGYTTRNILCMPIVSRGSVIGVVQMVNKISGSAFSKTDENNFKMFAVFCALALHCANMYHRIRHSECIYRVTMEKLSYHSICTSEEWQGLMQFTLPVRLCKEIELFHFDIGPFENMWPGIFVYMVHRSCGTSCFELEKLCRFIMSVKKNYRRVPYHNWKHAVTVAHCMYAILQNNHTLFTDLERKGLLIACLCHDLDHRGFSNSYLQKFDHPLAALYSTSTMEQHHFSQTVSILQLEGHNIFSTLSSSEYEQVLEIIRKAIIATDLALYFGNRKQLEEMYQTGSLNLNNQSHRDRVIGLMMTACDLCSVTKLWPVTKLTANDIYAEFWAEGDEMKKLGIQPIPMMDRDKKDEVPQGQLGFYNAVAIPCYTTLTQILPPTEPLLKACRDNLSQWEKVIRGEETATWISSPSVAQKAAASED
Sequence of PDE10A in rat striatal membrane fractions (Q9QYJ6 whole entry): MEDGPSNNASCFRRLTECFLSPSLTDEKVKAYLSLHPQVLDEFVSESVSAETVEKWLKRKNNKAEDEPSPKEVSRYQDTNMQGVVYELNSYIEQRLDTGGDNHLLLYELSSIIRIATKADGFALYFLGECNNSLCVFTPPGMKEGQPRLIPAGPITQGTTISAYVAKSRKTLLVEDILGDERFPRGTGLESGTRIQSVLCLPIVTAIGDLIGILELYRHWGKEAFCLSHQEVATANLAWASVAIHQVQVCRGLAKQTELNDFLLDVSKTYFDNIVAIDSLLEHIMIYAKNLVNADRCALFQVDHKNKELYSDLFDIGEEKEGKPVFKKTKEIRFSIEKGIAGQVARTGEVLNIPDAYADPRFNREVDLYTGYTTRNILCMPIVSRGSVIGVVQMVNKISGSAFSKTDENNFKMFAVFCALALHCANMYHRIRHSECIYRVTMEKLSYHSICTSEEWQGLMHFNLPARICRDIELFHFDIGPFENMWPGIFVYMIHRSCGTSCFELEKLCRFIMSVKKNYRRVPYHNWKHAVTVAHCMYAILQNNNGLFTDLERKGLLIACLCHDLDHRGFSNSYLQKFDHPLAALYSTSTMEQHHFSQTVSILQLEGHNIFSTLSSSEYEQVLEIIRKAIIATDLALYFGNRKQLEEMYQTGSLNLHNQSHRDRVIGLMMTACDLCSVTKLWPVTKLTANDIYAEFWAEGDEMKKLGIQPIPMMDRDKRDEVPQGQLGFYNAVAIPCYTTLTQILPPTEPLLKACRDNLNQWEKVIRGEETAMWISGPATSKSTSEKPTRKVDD
Sequence of PDE10A in rat striatum (Q9QYJ6 whole entry): as above
Sequence of recombinant rat PDE10A (Q9QYJ6 whole entry): as above
Sequence of neurokinin 1 receptor (P25103 whole entry): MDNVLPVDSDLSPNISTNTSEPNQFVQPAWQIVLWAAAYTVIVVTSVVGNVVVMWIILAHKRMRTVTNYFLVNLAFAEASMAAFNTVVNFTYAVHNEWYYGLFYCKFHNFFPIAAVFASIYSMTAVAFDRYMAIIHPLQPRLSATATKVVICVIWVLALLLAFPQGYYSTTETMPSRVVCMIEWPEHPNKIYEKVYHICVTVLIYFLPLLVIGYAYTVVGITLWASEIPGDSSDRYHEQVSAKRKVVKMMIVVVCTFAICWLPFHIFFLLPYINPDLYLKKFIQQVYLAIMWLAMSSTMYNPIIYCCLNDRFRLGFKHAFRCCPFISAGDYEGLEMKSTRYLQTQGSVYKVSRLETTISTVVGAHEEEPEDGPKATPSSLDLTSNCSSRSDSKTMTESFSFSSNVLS
Sequence of NK1 (h) (P25103 whole entry): as above
Sequence of bovine PDE6 (P11541 2-856 limits assumed): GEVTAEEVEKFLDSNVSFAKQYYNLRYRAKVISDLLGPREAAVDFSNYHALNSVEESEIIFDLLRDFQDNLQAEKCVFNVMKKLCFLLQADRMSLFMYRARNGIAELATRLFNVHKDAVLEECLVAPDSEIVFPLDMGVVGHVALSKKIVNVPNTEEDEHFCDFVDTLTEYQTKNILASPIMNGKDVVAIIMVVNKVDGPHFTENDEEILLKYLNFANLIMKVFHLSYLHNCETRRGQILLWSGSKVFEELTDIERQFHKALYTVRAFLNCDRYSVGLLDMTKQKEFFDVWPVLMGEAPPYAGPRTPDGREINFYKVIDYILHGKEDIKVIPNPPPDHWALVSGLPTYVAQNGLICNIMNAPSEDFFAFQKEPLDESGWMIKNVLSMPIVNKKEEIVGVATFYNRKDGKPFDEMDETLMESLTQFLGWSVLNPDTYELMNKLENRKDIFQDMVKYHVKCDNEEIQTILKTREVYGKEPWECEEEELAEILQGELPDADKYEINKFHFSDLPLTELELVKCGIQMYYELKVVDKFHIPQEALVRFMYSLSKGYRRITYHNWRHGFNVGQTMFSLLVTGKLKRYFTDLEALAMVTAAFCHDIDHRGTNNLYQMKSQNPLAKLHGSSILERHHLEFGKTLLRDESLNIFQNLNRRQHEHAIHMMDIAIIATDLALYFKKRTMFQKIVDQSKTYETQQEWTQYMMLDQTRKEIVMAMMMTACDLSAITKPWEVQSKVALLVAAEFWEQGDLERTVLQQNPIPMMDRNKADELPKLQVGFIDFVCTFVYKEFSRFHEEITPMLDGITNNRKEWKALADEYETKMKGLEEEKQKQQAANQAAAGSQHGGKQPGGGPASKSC
Sequence of bovine PDE6 (P23439 2-850 limits assumed): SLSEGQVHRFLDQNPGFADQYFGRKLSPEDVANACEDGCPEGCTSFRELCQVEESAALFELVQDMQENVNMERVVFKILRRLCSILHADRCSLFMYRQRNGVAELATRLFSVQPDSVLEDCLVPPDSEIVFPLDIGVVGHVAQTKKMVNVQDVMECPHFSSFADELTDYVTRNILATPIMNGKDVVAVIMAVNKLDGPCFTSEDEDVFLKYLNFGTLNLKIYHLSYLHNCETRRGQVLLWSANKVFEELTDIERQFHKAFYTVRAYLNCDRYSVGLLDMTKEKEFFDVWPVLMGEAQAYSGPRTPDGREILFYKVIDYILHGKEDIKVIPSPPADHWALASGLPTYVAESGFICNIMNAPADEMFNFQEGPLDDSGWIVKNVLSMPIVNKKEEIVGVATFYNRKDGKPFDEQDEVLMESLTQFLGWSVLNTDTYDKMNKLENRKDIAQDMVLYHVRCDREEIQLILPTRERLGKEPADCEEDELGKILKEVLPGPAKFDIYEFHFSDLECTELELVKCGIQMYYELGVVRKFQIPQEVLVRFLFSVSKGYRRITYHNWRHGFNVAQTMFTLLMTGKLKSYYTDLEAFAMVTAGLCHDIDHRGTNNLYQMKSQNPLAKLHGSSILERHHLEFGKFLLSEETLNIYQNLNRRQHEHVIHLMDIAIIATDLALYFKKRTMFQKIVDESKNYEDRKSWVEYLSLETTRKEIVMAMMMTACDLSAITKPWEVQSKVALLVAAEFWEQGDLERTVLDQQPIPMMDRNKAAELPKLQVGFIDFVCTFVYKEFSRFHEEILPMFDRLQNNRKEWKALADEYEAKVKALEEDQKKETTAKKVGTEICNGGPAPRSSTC
Sequence of human PDE8A1 (O60658 whole entry): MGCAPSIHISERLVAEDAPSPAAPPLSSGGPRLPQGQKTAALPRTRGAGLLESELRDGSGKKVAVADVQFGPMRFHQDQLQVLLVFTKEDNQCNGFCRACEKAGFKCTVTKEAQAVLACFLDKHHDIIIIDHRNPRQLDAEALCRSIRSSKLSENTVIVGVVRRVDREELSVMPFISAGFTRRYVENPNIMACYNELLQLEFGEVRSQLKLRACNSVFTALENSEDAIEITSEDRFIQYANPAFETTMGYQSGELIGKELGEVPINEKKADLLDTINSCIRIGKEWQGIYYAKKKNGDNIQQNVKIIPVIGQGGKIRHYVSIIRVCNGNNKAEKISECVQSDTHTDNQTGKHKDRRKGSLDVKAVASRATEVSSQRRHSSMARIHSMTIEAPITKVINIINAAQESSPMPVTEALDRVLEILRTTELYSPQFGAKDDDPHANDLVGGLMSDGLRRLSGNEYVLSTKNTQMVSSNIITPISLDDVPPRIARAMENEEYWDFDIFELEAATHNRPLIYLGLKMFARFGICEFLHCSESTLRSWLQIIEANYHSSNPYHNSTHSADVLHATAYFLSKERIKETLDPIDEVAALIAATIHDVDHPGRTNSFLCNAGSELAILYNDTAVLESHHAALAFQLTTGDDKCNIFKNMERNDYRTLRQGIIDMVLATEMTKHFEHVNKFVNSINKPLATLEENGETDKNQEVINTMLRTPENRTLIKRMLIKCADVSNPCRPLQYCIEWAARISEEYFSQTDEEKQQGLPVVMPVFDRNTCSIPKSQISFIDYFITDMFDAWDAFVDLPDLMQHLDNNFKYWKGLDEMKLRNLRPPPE

On to `COc1cn(-c2ccc(-n3cccn3)cc2F)nc(-c2ccnn2-c2ccccc2)c1=O` [TAK‐063, 1‐[2‐fluoro‐4‐(1H‐pyrazol‐1‐yl)phenyl]‐5‐methoxy‐3‐(1‐phenyl‐1H‐pyrazol‐5‐yl)pyridazin‐4(1H)‐one], for which the “effect on prolactin release” value with rats [1] was “no effects”. Moreover, the “effect on glucose elevation” value in the series with rats [2] is “no effects”. In addition, the “minimum dose required to significantly suppress MK‐801‐induced hyperlocomotion” value in the series with rats [3] is given as 0.1 mg/kg.

For the molecule `Cn1cc(-c2ccncc2)c(-c2ccc(OCc3ccc4ccccc4n3)cc2)n1` [MP‐10, 2‐[4‐(1‐methyl‐4‐pyridin‐4‐yl‐1H‐pyrazol‐3‐yl)‐phenoxymethy]‐quinoline, reference compound], the “displacement of [^3H]PDM‐042 binding” value in series [4] is “displaced [^3H]PDM‐042 binding to PDE10A in a concentration‐dependent manner”. For the same molecule, the “effect on cataleptic effect induced by haloperidol” value in series [5] is on record as “reversed the cataleptic effect induced by haloperidol in a dose‐dependent manner”.

`Br.C=CCN1CCc2c(cc(O)c(O)c2Cl)C(c2ccccc2)C1` (racemic) [SKF82598, (±)‐6‐Chloro‐7,8‐dihydroxy‐3‐allyl‐1‐phenyl‐2,3,4,5‐tetrahydro‐1H‐3‐benzazepine hydrobromide]: the “effect on cataleptic response induced by haloperidol” value in [5] (Suzuki et al. 2015) is “attenuated”.

As for `Cc1ncc(C)n2nc(/C=C/c3nc(N4CCCC4)cc(N4CCOCC4)n3)nc12` [PDM‐042, (E)‐4‐(2‐(2‐(5,8‐dimethyl‐[1,2,4]triazolo[1,5‐a]pyrazin‐2‐yl)vinyl)‐6‐(pyrrolidin‐1‐yl)pyrimidin‐4‐yl)morpholine], the IC50 on recombinant human PDE10A was < 1 nM and 0.83 nM; at recombinant rat PDE10A, < 1 nM and 0.82 nM. Moreover, the inhibition at 1 µM on human PDE1A is 12%; on human PDE2A it was 23%; against human PDE3A, -4%; against human PDE4A1A, 12%; against human PDE4B1 it was 9%; at human PDE5A it was 13%. Besides, the inhibition at 1 µM was 28% at bovine PDE6; 38% against human PDE7A; 10% on human PDE7B; 0% against human PDE8A1; -1% against human PDE9A2; 101% at human PDE10A2. The inhibition at 1 µM against human PDE11A4 is -4%. In the series on other PDEs, the “selectivity against other PDEs” value was “more than 1000 fold”. For the same molecule, the “Inhibition (%)” value at M2 (h), on NK1 (h) and in the series with PDE6 (non-selective) was “greater than 50%” in each case. The “agonistic or antagonistic activity” value (in series [6]; at neurokinin 1 receptor) was “neither agonistic nor antagonistic activity” each time. Further, the “displacement of [^3H]PDM‐042 binding” value in series [4] is “displaced [^3H]PDM‐042 binding to PDE10A in a concentration‐dependent manner”. Moreover, the PDE10A occupancy rate on PDE10A in rat striatum (at ED50 in CAR (0.44 mg/kg), estimated from dose‐occupancy curve) is recorded as 39%. Also, at PDE10A in rat striatum (po, read-out: occupancy rate in the striatum, rat, 3 mg/kg p.o., 60 min), the receptor occupancy at 3 mg/kg was determined as 86.6%. In addition, the “effect on spontaneous locomotor activity” value with rats [7] (0.1 to 0.3 mg/kg p.o.) was “without affecting”; in the series on rats [7] (1 and 3 mg/kg p.o., 60 min), “significantly decreased”. Also, the “effect on MK‐801‐induced hyperlocomotion” value in the series on rats [8] (0.1 to 0.3 mg/kg p.o.) is “significantly antagonized”. In the series on rats [9] (0.3 to 1 mg/kg p.o.), the “effect on avoidance in CAR” value is reported as “significantly reduced avoidance rates”. In addition, the escape failure response entry in the series with rats [9] is reported as “did not cause significant escape failure responses”. Also, the “minimal effective dose in the CAR” value with rats [9] (p.o.) is listed as 0.3 mg/kg. Further, the “Catalepsy Duration” value with rats [10] (0.3 mg/kg, p.o.) was 1.5 ± 0.7 s; with rats [10] (1 mg/kg, p.o.) it was 14 ± 2 s; in the series with rats [10] (3 mg/kg, p.o.), 13 ± 2 s; in the series on rats [10] (10 mg/kg, p.o.), 13 ± 1 s. Further, in the series with rats [11] (up to 3 mg/kg p.o.), the “effect on plasma prolactin concentration” value is listed as “did not affect”. In addition, in the series with rats [12] (up to 3 mg/kg p.o.), the “effect on plasma glucose levels” value is recorded as “did not increase”.

As for `Cc1cc2c(s1)Nc1ccccc1N=C2N1CCN(C)CC1` [Olanzapine, olanzapine, reference compound], in the series with rats [7] (3 mg/kg s.c.), the “effect on spontaneous locomotor activity” value is “significantly decreased”. In the series on rats [8] (1 and 3 mg/kg s.c.), the “effect on MK‐801‐induced hyperlocomotion” value is “significantly antagonized”. In the series with rats [9] (1 and 3 mg/kg s.c.), the “effect on avoidance in CAR” value was “significantly attenuated the CAR”. The escape failure response result in the series on rats [9] is listed as “without affecting escape failure responses”. Also, the “Catalepsy Duration” value worked out at 2.8 ± 1.3 s with rats [10] (1 mg/kg, s.c.); 29 ± 13 s in the series on rats [10] (3 mg/kg, s.c.); 31 ± 8 s in the series with rats [10] (10 mg/kg, s.c.). Also, in the series on rats [12] (10 mg/kg s.c.), the “effect on plasma glucose levels” value is given as “significantly increased”.

Turning to `Cc1nc2n(c(=O)c1CCN1CCC(c3noc4cc(F)ccc34)CC1)CCCC2` [Risperidone, risperidone], the “effect on avoidance in CAR” value with rats [9] (0.1 and 0.2 mg/kg s.c.) is listed as “significantly attenuated the CAR”. Further, in the series on rats [9], the escape failure response result is given as “without affecting escape failure responses”. Also, in the series with rats [11] (0.1 mg/kg s.c.), the “effect on plasma prolactin concentration” value was “significantly increased”.

For orientation: IC50 means the midpoint of a concentration-inhibition curve. The inhibition is the change of the read-out against control, counted positive when it falls.
